Assay outcomes (PubChem BioAssay)
Most compounds without a hit are left out; they make up all but 4.7% or so of the library.
aSyn 5UTR inh: MLPCN primary screen, SNCA 5' untranslated region; alpha-synuclein 5'UTR reporter, inhibitor activity; inhibition, % (tested at 7.5 µM); hit rate 0.82% among 300,000; in the data active = inhibition above about 60%;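 also: H4 neuroglioblastoma cells stably carrying SNCA 5'UTR luciferase fusion; 0% = DMSO wells and 100% = positive control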
Jurkat NFkB inh: inhibitors of induced NF-kB luciferase reporter, primary screen, TCR NF-kB activation inhibitor project, cell-based, luminescence, uHTS; hit rate 0.53% among 330,000; inhibition, % at 4 µM; Jurkat, PMA/ionomycin-induced NF-kB luciferase reporter; in the data active = inhibition above about 50%
Mdm2 MdmX PPI: inhibitors of human Mdm2-MdmX association, primary screen, cell-based, luminescence, split luciferase, SaOS-2, uHTS | SaOS-2 split-luciferase Mdm2/MdmX complementation | Protein Mdm4 (Homo sapiens) + E3 ubiquitin-protein ligase Mdm2 (Homo sapiens), … | AID 485346, 2010 | hit rate 3% among 330,000 | inhibition, % at 8 µM;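 active = inhibition of at least 50% at 8 µM in the primary screen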
IMP-1 inh: IMP-1 metallo-beta-lactamase inhibitors, primary screen, biochemical, epi-absorbance readout, Pseudomonas aeruginosa enzyme; hit rate 0.45% among 290,000; inhibition, % at 5.6 µM; metallo-beta-lactamase IMP-1 (Pseudomonas aeruginosa); purified IMP-1, nitrocefin hydrolysis, epi-absorbance fluorescence;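 active = inhibition above the mean plus 3 SD of all compounds in the same screening run, cut at about 4.5% in these data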;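 also: 0% = IMP-1 with DMSO and 100% = DMSO wells lacking enzyme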
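System: purified IMP-1; amount: IMP-1 0.2 nM before substrate addition; compound: single dose, 5.6 µM; times: 25 °C, 15 min preincubation, 25 min reaction; signal: Epi-absorbance via hydrolysed-nitrocefin quenching of white-plate fluorescence, 480/530 nm, EDTA stop; benchmarks: DMSO with and without IMP-1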
697 NFkB inh: inhibitors of PMA/ionomycin-induced NF-kB reporter, 697 cells, primary screen, B-cell NF-kB inhibitor project, cell-based, luminescence, uHTS; 697 B-cell NF-kB luciferase reporter, 16 h; inhibition, % at 4 µM; hit rate 0.33% among 330,000; AID 435022, 2010; in the data active = inhibition above about 35%
VIM-2 inh: VIM-2 metallo-beta-lactamase inhibitors, primary screen, biochemical, epi-absorbance readout, Pseudomonas aeruginosa enzyme. hit rate 0.89% among 290,000. purified VIM-2, nitrocefin hydrolysis, epi-absorbance fluorescence. inhibition, % at 5.6 µM;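 active = inhibition above the mean of all tested compounds plus 3 SD, cutoff set per screening run, cut at about 7.5% in these data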;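 also: red hydrolysis product quenches plate fluorescence so inhibitors raise well fluorescence; 0% = enzyme with DMSO and 100% = DMSO without enzyme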
Mdm2 MdmX conf: Mdm2-MdmX complex disruptors, retested hits, confirmation, luminescence, single concentration; shares compounds with Mdm2 MdmX PPI; Mdm2-MdmX binding, luminescent assay; inhibition, % at 8 µM; hit rate 55% among 10,000; AID 489028, 2010; in the data active = inhibition above about 40%
FLuc counter: full-length luciferase signal inhibition, confirmation, counter-screen for Mdm2/MdmX interaction inhibitor project, cell-based, single concentration, SaOS-2; shares compounds with Mdm2 MdmX PPI; SaOS-2 full-length luciferase counterscreen, luminescence; inhibition, % at 8 µM; hit rate 77% among 6,200;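 active = mean inhibition at 8 µM reaching about 37%, which flags the compound as non-specific, limit read from the data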;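 also: p53-null SaOS-2 cells with luciferase driven by a doxycycline-inducible promoter; compound on cells about two nights before reading with doxycycline added after day one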
Starred values were filed as active, the others as inactive.

Cc1nc2ccccn2c1-c1csc(Nc2ccc(C(=O)O)cc2)n1 was read as aSyn 5UTR inh -6, Jurkat NFkB inh 30, Mdm2 MdmX PPI 53*, IMP-1 inh -4, 697 NFkB inh 6, VIM-2 inh 1, Mdm2 MdmX conf 54* and FLuc counter 63*.
For O=C(O)c1cc2ccccc2c2cc(Br)ccc12 the results were aSyn 5UTR inh 15, Jurkat NFkB inh -3, Mdm2 MdmX PPI 7, IMP-1 inh -1, 697 NFkB inh 21 and VIM-2 inh -3.
CN(C)c1ccnc2sc(C(N)=O)c(N)c12 was read as aSyn 5UTR inh 36, Jurkat NFkB inh 23, Mdm2 MdmX PPI 97*, IMP-1 inh -3, 697 NFkB inh -9, VIM-2 inh 1, Mdm2 MdmX conf 81* and FLuc counter 21.
Screening NNc1nc(N)c2c(n1)-c1ccccc1CC21CCCC1 returned aSyn 5UTR inh 20, Jurkat NFkB inh 9, Mdm2 MdmX PPI 11, IMP-1 inh -3, 697 NFkB inh -4 and VIM-2 inh -5.
For Cc1c(-c2cccc(Cl)c2)nc2ccccc2c1C(=O)OC/C(O)=C(\C#N)c1nc2ccccc2[nH]1 the results were aSyn 5UTR inh 6, Jurkat NFkB inh 9, Mdm2 MdmX PPI 70*, IMP-1 inh 0, 697 NFkB inh -15, VIM-2 inh -1 and Mdm2 MdmX conf 11.
Screening O=C(Nc1cccc(-n2cccn2)c1)C1CCCN(Cc2ccc(C#CCCO)cc2)C1 (configuration not stated) returned aSyn 5UTR inh 18, Jurkat NFkB inh -11, Mdm2 MdmX PPI 19, IMP-1 inh -3, 697 NFkB inh 15 and VIM-2 inh -3.
`O=C(CSc1cccc2cccnc12)N1CCCC1` gave aSyn 5UTR inh 4, Jurkat NFkB inh 13, Mdm2 MdmX PPI 66*, IMP-1 inh 0, 697 NFkB inh -4, VIM-2 inh -1 and Mdm2 MdmX conf 3.
`CCc1[nH]nc(C(=O)NC2CCCc3c2cnn3-c2cc(C)cc(C)c2)c1C` (configuration not stated) gave aSyn 5UTR inh 11, Jurkat NFkB inh -20, Mdm2 MdmX PPI 76*, IMP-1 inh -3, 697 NFkB inh -171, VIM-2 inh -3, Mdm2 MdmX conf 81* and FLuc counter 95*.
`COC(=O)[C@@]12CCCCN1[C@H](c1ccc(-c3ccc(F)cc3)cc1)[C@H]1C(=O)N(C)C(=O)[C@H]12` gave Jurkat NFkB inh 5, Mdm2 MdmX PPI 64*, 697 NFkB inh 19, Mdm2 MdmX conf 46* and FLuc counter 48*.
Screening O=C(CN1C(=O)/C(=C/c2ccccc2F)Sc2ccccc21)N1CCN(c2ccccn2)CC1 returned aSyn 5UTR inh -22, Jurkat NFkB inh -9, Mdm2 MdmX PPI 21, IMP-1 inh -4, 697 NFkB inh 18 and VIM-2 inh -7.
`CCCC(=O)NC(c1ccco1)c1cc([N+](=O)[O-])c2cccnc2c1O` (configuration not stated) gave aSyn 5UTR inh -15, Jurkat NFkB inh 10, Mdm2 MdmX PPI 45, IMP-1 inh -4, 697 NFkB inh 5 and VIM-2 inh -2.
COc1cccc(-c2cc(C(=O)Nc3cc(C)nn3-c3ccccc3)no2)c1 was read as aSyn 5UTR inh 4, Jurkat NFkB inh 2, Mdm2 MdmX PPI 65*, IMP-1 inh -3, 697 NFkB inh -14, VIM-2 inh 0 and Mdm2 MdmX conf 32.
`CCc1nnc(NC(=O)CSc2nc(-c3ccccc3)cc(-c3ccc(OC)cc3)c2C#N)s1` gave aSyn 5UTR inh 12, Jurkat NFkB inh -5, Mdm2 MdmX PPI 88*, IMP-1 inh -3, 697 NFkB inh 4, VIM-2 inh -3 and Mdm2 MdmX conf 9.
For COc1cccc(-c2nn3c(-c4cccc(C)c4)nnc3s2)c1 the results were aSyn 5UTR inh -26, Jurkat NFkB inh -16, Mdm2 MdmX PPI -31, IMP-1 inh -1, 697 NFkB inh -5 and VIM-2 inh 1.
Cc1ccc(C)c(NS(=O)(=O)c2cc3c4c(c2)CC(=O)N4CCC3)c1 was read as aSyn 5UTR inh 1, Jurkat NFkB inh -2, Mdm2 MdmX PPI 25, IMP-1 inh -4, 697 NFkB inh 1 and VIM-2 inh -2.
OC[C@@H]1CC[C@@H](Cc2ccc(-c3ccccc3)cc2)O1 was read as Mdm2 MdmX PPI -43 and 697 NFkB inh -152.
O=C1/C(=C/c2cccc(Br)c2)SC(=S)N1CCC(=O)N(CCO)c1ccccc1 was read as aSyn 5UTR inh -1, Jurkat NFkB inh -32, Mdm2 MdmX PPI 52*, IMP-1 inh -2, 697 NFkB inh -33, VIM-2 inh 0 and Mdm2 MdmX conf 11.
CC1Nc2ncnc(N3CCN(c4ccccc4)CC3)c2N(Cc2ccc(Br)cc2)C1=O (configuration not stated) was read as aSyn 5UTR inh 22, Jurkat NFkB inh 3, Mdm2 MdmX PPI 27 and 697 NFkB inh 1.
`O=C(NNC(=O)C12CC3CC(CC(O)(C3)C1)C2)c1csc(N2CCOCC2)n1` gave aSyn 5UTR inh 3, Jurkat NFkB inh -8, Mdm2 MdmX PPI -1, IMP-1 inh -2, 697 NFkB inh -27 and VIM-2 inh 0.
`O=C(NCc1ccco1)C1CC(c2ccccc2C(F)(F)F)=NO1` (configuration not stated) gave aSyn 5UTR inh 14, Jurkat NFkB inh 7, Mdm2 MdmX PPI 8 and 697 NFkB inh 6.
For CCN1C(=NCCCOC(C)C)N[C@@H](CCc2ccccc2)[C@H](C(=O)NCCCOC(C)C)[C@H]1C the results were Jurkat NFkB inh -7, Mdm2 MdmX PPI 26 and 697 NFkB inh -42.
For C/C(=N/OC(=O)c1ccc(F)cc1)c1ccc(C)cc1 the results were aSyn 5UTR inh 0, Jurkat NFkB inh 9, Mdm2 MdmX PPI 2, IMP-1 inh -3, 697 NFkB inh 9 and VIM-2 inh -1.
CCSC1=C(C#N)C(c2ccc(C)s2)CC(=O)N1 (configuration not stated) was read as aSyn 5UTR inh 18, Jurkat NFkB inh -13, Mdm2 MdmX PPI -19, IMP-1 inh -4, 697 NFkB inh -16 and VIM-2 inh -2.
For CCc1cc2c(C)ccc(C)c2nc1SCC(=O)Nc1c[nH]c(=O)[nH]c1=O the results were aSyn 5UTR inh 11, Jurkat NFkB inh -7, Mdm2 MdmX PPI 56*, IMP-1 inh -4, 697 NFkB inh 20, VIM-2 inh 0 and Mdm2 MdmX conf 24.
